Among the data in ChEMBL document CHEMBL1649309, “Foreign travel is a major risk factor for colonization with Escherichia coli producing CTX-M-type extended-spectrum beta-lactamases: a prospective study with Swedish volunteers” (Antimicrob Agents Chemother, 2010) are Activity values, retold here.

Active and inactive are the calls of the source. The calls are words filed in the database; no cut-off is given here.

The first assay has as its system Escherichia coli. Briefly: Antimicrobial activity against ESBL producing Escherichia coli assessed as resistant isolates by Etest. It counts as functional, organism-based. In outline:
(§1)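 24 ESBL-producing E. coli strains acquired during travel, isolated from post-travel rectal swabs of Swedish travellers. Swabs were enriched in LB broth with cefotaxime 2.5 μg/ml, then plated on MacConkey agar with cefotaxime and ceftazidime discs, overnight at 35°C in room air. ESBL production was confirmed by disc-diffusion synergy test and CTX-M by PCR. Susceptibility was measured by Etest and interpreted per EUCAST guidelines.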
GENTAMICIN: the result was inactive.
On to `NC[C@H]1O[C@H](O[C@H]2[C@H](O)[C@@H](O[C@H]3O[C@H](CO)[C@@H](O)[C@H](N)[C@H]3O)[C@H](N)C[C@@H]2N)[C@H](N)C[C@@H]1O`, for which the outcome was inactive.
With `C[C@@H]1O[C@@H]1P(=O)(O)O`, the outcome was inactive.

The test system of a further assay is Escherichia coli. Kind of assay: Antimicrobial activity against ESBL producing Escherichia coli assessed as susceptible isolates by Etest. It counts as functional, organism-based. Summed up:
as §1
On to `C[C@@H](O)[C@H]1C(=O)N2C(C(=O)O)=C(S[C@@H]3CN[C@H](C(=O)Nc4cccc(C(=O)O)c4)C3)[C@H](C)[C@H]12`, for which the outcome was Active.
Still for that read-out and setting: the same measure for `O=C(O)c1cn(C2CC2)c2cc(N3CCNCC3)c(F)cc2c1=O`: “Active”; for `O=C1CN(/N=C/c2ccc([N+](=O)[O-])o2)C(=O)N1`: “Active”.
The same measure, in the same setting: the same measure for `C[C@@H](O)[C@H]1C(=O)N2C(C(=O)O)=C(SCCNC=N)C[C@H]12`: “Active”; for `C[C@@H](O)[C@H]1C(=O)N2C(C(=O)O)=C(S[C@@H]3CN[C@H](C(=O)N(C)C)C3)[C@H](C)[C@H]12`: “Active”; for `CC1(C)S[C@@H]2[C@H](/N=C/N3CCCCCC3)C(=O)N2[C@H]1C(=O)O`: “Active”.

The next assay has as its system Escherichia coli. Briefly: Antimicrobial activity against ESBL producing Escherichia coli assessed as susceptible isolates by Etest in presence of beta-lactamase inhibitor Tazobactam. The class given is functional, organism-based. In outline: as §1
As to `CCN1CCN(C(=O)N[C@@H](C(=O)N[C@@H]2C(=O)N3[C@@H]2SC(C)(C)[C@@H]3C(=O)O)c2ccccc2)C(=O)C1=O`, the result was Active.
